Results taken from article PMC9623233 (Clinical Cancer Research, 2022).

Experiment: Phase I safety and tolerability: adverse events
Format: in vivo, human
Outline: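 Open-label 3+3 escalation of intravenous test compound. Each 4-week cycle was four weekly or two biweekly doses; later arms were biweekly with dexamethasone prophylaxis, or every 3 weeks. AEs were graded by NCI CTCAE v4.0, with laboratory tests, pulmonary function (entry FVC >70%, DLCOc >60%), vital signs, ECG and examination. DLT window: two cycles (8 weeks; 6 weeks for 3-weekly dosing).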

[1] = 12 mg/m^2/q2Wk expansion, worst grade G1
[2] = 12 mg/m^2/q2Wk expansion, worst grade G2
[3] = 12 mg/m^2/q2Wk expansion, worst grade G3
[4] = 12 mg/m^2/q2Wk with and without steroid, Total, all grades
[5] = 12 mg/m^2/q2Wk-steroid expansion, worst grade G1
[6] = 12 mg/m^2/q2Wk-steroid expansion, worst grade G2
[7] = 12 mg/m^2/q2Wk-steroid expansion, worst grade G3

In the case of C#CCN(c1ccc(C(=O)N[C@@H](CCC(=O)N[C@H](CCC(=O)O)C(=O)O)C(=O)O)cc1)[C@H]1CCc2cc3nc(CO)[nH]c(=O)c3cc21 [CT900, N-[4-[2-propyn-1-yl[(6S)-4,6,7,8-tetrahydro-2-(hydroxymethyl)-4-oxo-3H-cyclopenta [g]quinazolin-6-yl]amino]benzoyl]-l-gamma-glutamyl-D-glutamic acid], the “Anemia, treatment-related” value [1] is reported as 2 (8) n (%), the “Aspartate aminotransferase increased, treatment-related” value (from here on “Aspartate aminotransferase increased”) [1] is reported as 3 (12) n (%) and the “Chills, treatment-related” value [1] is reported as 2 (8) n (%). The “Cough, treatment-related” value [1] was 8 (32) n (%), the “Decreased appetite, treatment-related” value [1] was 3 (12) n (%) and the “Diarrhea, treatment-related” value [1] was 4 (16) n (%). For the same molecule, the “Fatigue, treatment-related” value [1] was 12 (48) n (%), the “Nausea, treatment-related” value [1] was 8 (32) n (%) and the “Pneumonitis, treatment-related” value [1] was 0 (0) n (%). The “Pyrexia, treatment-related” value [1] was 3 (12) n (%), the “Vomiting, treatment-related” value [1] was 4 (16) n (%) and the “Anemia, treatment-related” value [2] was 2 (8) n (%). For the same molecule, the “Aspartate aminotransferase increased” value [2] was 1 (4) n (%), the “Chills, treatment-related” value [2] was 1 (4) n (%) and the “Cough, treatment-related” value [2] was 0 (0) n (%). For the same molecule, the “Decreased appetite, treatment-related” value [2] was 0 (0) n (%), the “Diarrhea, treatment-related” value [2] was 1 (4) n (%) and the “Fatigue, treatment-related” value [2] was 1 (4) n (%). The “Nausea, treatment-related” value [2] was 4 (16) n (%), the “Pneumonitis, treatment-related” value [2] was 4 (16) n (%) and the “Pyrexia, treatment-related” value [2] was 0 (0) n (%). For the same molecule, the “Vomiting, treatment-related” value [2] was 0 (0) n (%), the “Anemia, treatment-related” value [3] was 0 (0) n (%) and the “Aspartate aminotransferase increased” value [3] was 0 (0) n (%). The “Chills, treatment-related” value [3] was 0 (0) n (%), the “Cough, treatment-related” value [3] was 0 (0) n (%) and the “Decreased appetite, treatment-related” value [3] was 0 (0) n (%). The “Diarrhea, treatment-related” value [3] was 1 (4) n (%), the “Fatigue, treatment-related” value [3] was 0 (0) n (%) and the “Nausea, treatment-related” value [3] was 0 (0) n (%). The “Pneumonitis, treatment-related” value [3] was 0 (0) n (%), the “Pyrexia, treatment-related” value [3] was 0 (0) n (%) and the “Vomiting, treatment-related” value [3] was 0 (0) n (%). For the same molecule, the “Anemia, treatment-related” value [4] was 8 (20) n (%), the “Aspartate aminotransferase increased” value [4] was 7 (18) n (%) and the “Chills, treatment-related” value [4] was 4 (10) n (%). For the same molecule, the “Cough, treatment-related” value [4] was 9 (23) n (%), the “Decreased appetite, treatment-related” value [4] was 4 (10) n (%) and the “Diarrhea, treatment-related” value [4] was 9 (23) n (%). The “Fatigue, treatment-related” value [4] was 21 (53) n (%), the “Nausea, treatment-related” value [4] was 16 (40) n (%) and the “Pneumonitis, treatment-related” value [4] was 8 (20) n (%). The “Pyrexia, treatment-related” value [4] was 7 (18) n (%), the “Vomiting, treatment-related” value [4] was 4 (10) n (%) and the “Anemia, treatment-related” value [5] was 1 (6.7) n (%). The “Aspartate aminotransferase increased” value [5] was 3 (20) n (%), the “Chills, treatment-related” value [5] was 1 (6.7) n (%) and the “Cough, treatment-related” value [5] was 1 (6.7) n (%). The “Decreased appetite, treatment-related” value [5] was 1 (6.7) n (%), the “Diarrhea, treatment-related” value [5] was 2 (13.3) n (%) and the “Fatigue, treatment-related” value [5] was 6 (40) n (%). The “Nausea, treatment-related” value [5] was 4 (26.7) n (%), the “Pneumonitis, treatment-related” value [5] was 1 (6.7) n (%) and the “Pyrexia, treatment-related” value [5] was 4 (26.7) n (%). The “Vomiting, treatment-related” value [5] was 0 (0) n (%), the “Anemia, treatment-related” value [6] was 1 (6.7) n (%) and the “Aspartate aminotransferase increased” value [6] was 0 (0) n (%). The “Chills, treatment-related” value [6] was 0 (0) n (%), the “Cough, treatment-related” value [6] was 0 (0) n (%) and the “Decreased appetite, treatment-related” value [6] was 0 (0) n (%). For the same molecule, the “Diarrhea, treatment-related” value [6] was 0 (0) n (%), the “Fatigue, treatment-related” value [6] was 2 (13.3) n (%) and the “Nausea, treatment-related” value [6] was 0 (0) n (%). For the same molecule, the “Pneumonitis, treatment-related” value [6] was 3 (20) n (%), the “Pyrexia, treatment-related” value [6] was 0 (0) n (%) and the “Vomiting, treatment-related” value [6] was 0 (0) n (%). For the same molecule, the “Anemia, treatment-related” value [7] was 2 (13.3) n (%), the “Aspartate aminotransferase increased” value [7] was 0 (0) n (%) and the “Chills, treatment-related” value [7] was 0 (0) n (%). The “Cough, treatment-related” value [7] was 0 (0) n (%), the “Decreased appetite, treatment-related” value [7] was 0 (0) n (%) and the “Diarrhea, treatment-related” value [7] was 1 (6.7) n (%). The “Fatigue, treatment-related” value [7] was 0 (0) n (%), the “Nausea, treatment-related” value [7] was 0 (0) n (%) and the “Pneumonitis, treatment-related” value [7] was 0 (0) n (%). The “Pyrexia, treatment-related” value [7] was 0 (0) n (%), the “Vomiting, treatment-related” value [7] was 0 (0) n (%) and the “Drug-related, predominantly low-grade pneumonitis” value (all patients, 10/109) was 9%. The Fatal pneumonitis (during the trial) was “no cases of fatal pneumonitis”, the “Recommended phase II dose/schedule” value (intravenous) was 12 mg/m^2/q2Wk and the “Drug-related NCI CTCAE ≥grade 3 events” value (qWk schedule 1-6 mg/m^2, 21 patients: anemia, cellulitis, pneumonitis) was “three”.
